Holding throughout (format): functional
For test [1], the system named is HCT-116. Put plainly: (§1) Cytotoxicity against human HCT116 cells assessed as growth inhibition at 5 ug/ml after 72 hrs by MTT assay. A digest of the protocol:
(§2)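 Cells were maintained in RPMI 1640 with 10% FBS and 1% antibiotic at 37 °C under 5% CO2. Samples were dissolved in DMSO and tested at a single 5 µg/mL for 72 h. Viability was read by MTT: 3 h incubation, formazan dissolved in DMSO, absorbance at 595 nm. Results were graded on an intensity scale.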
(In general: Formazan colour is commonly taken as a measure of viable cells.)

In test [2] the test system is SF-295. Put plainly: (§3) Cytotoxicity against human SF295 cells assessed as growth inhibition at 5 ug/ml after 72 hrs by MTT assay. The gist of the method: (§4)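 Cells were grown in RPMI 1640 with 10% FBS and 1% antibiotic at 37 °C under 5% CO2, and seeded at 0.1 x 10^6 cells/mL. Samples were dissolved in DMSO and tested at 5 µg/mL for 72 h. MTT was added for 3 h, the precipitate was dissolved in DMSO, and absorbance was read at 595 nm. Potential was rated on an intensity scale.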

The test system of test [3] is Proteus vulgaris. Put plainly: Antibacterial activity against Proteus vulgaris ATCC 13315 after 24 hrs by broth microdilution method. A digest of the protocol:
(§5)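 Broth microdilution in BHI following CLSI M100-S16. Strains were activated in BHI for 24 h at 35 ± 2 °C, adjusted to 0.5 McFarland, and diluted to a final inoculum of 5 x 10^5 CFU/mL. Samples were dissolved in water/DMSO and tested at final 512-8 µg/mL, in triplicate. Plates were incubated 24 h at 35 ± 2 °C, then 0.01% resazurin was added. MIC was the lowest concentration preventing the visual blue-to-red change. Amikacin, gentamicin and neomycin served as positive controls.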
On the technique in general: In broth dilution the organism is exposed to a series of concentrations in liquid medium.

Test [4] relates to OVCAR-8. Put plainly: (§6) Cytotoxicity against human OVCAR8 cells assessed as growth inhibition at 5 ug/ml after 72 hrs by MTT assay. A digest of the protocol: as §4
The subject of test [5] is Escherichia coli. Put plainly: Antibacterial activity against Escherichia coli ATCC 10536 after 24 hrs by broth microdilution method. A digest of the protocol:
as §5

The test system of test [6] is Staphylococcus aureus. As to the kind of experiment: Antibacterial activity against Staphylococcus aureus 358 after 24 hrs by broth microdilution method. The gist of the method: as §5
Test [7] has as its system Enterococcus faecalis. Put plainly: Antibacterial activity against Enterococcus faecalis ATCC 4083 after 24 hrs by broth microdilution method. A digest of the protocol: as §5
Test [8] deals with Staphylococcus aureus. As to the kind of experiment: Antibacterial activity against Staphylococcus aureus ATCC 25923 after 24 hrs by broth microdilution method. A digest of the protocol:
as §5

The test system of test [9] is Escherichia coli. Put plainly: Antibacterial activity against Escherichia coli 27 after 24 hrs by broth microdilution method. A digest of the protocol: as §5
Test [10] in a line: as §1. To be noted: HCT-116, 72 h, read-out: GI. The gist of the method:
as §2

The test system of test [11] is Vibrio cholerae. Put plainly: Antibacterial activity against Vibrio cholerae ATCC 15748 after 24 hrs by broth microdilution method. To be noted: ATCC 15748, 24 h.
Test [12] is described as follows: as §3. To be noted: SF-295, 72 h, read-out: GI. A digest of the protocol:
as §4

For test [13], the system named is Staphylococcus aureus. As to the kind of experiment: Antibacterial activity against Staphylococcus aureus ATCC 6538 after 24 hrs by broth microdilution method. To be noted: ATCC 6538, 24 h.
Test [14] can be described thus: as §6. To be noted: OVCAR-8, 72 h, read-out: GI. A digest of the protocol: as §4
In test [15] the test system is Staphylococcus aureus. As to the kind of experiment: Antibacterial activity against Staphylococcus aureus ATCC 12624 after 24 hrs by broth microdilution method. To be noted: ATCC 12624, 24 h.
Test [16] relates to Listeria monocytogenes. As to the kind of experiment: Antibacterial activity against Listeria monocytogenes ATCC 19117 after 24 hrs by broth microdilution method. To be noted: ATCC 19117, 24 h.
For test [17], the system named is Klebsiella pneumoniae. As to the kind of experiment: Antibacterial activity against Klebsiella pneumoniae ATCC 10031 after 24 hrs by broth microdilution method. To be noted: ATCC 10031, 24 h.
In test [18] the test system is Shigella flexneri. As to the kind of experiment: Antibacterial activity against Shigella flexneri ATCC 12022 after 24 hrs by broth microdilution method. To be noted: ATCC 12022, 24 h.
In test [19] the test system is Aeromonas caviae. Put plainly: Antibacterial activity against Aeromonas caviae ATCC 15468 after 24 hrs by broth microdilution method. To be noted: ATCC 15468, 24 h.
Test [20] deals with Bacillus cereus. As to the kind of experiment: Antibacterial activity against Bacillus cereus ATCC 33018 after 24 hrs by broth microdilution method. To be noted: ATCC 33018, 24 h.
Test [21] relates to Pseudomonas aeruginosa. Put plainly: Antibacterial activity against Pseudomonas aeruginosa ATCC 15442 after 24 hrs by broth microdilution method. To be noted: ATCC 15442, 24 h.
In test [22] the test system is Staphylococcus aureus. Put plainly: Antibacterial activity against Staphylococcus aureus ATCC 12692 after 24 hrs by broth microdilution method. To be noted: ATCC 12692, 24 h.
The test system of test [23] is Escherichia coli. As to the kind of experiment: Antibacterial activity against Escherichia coli ATCC 25922 after 24 hrs by broth microdilution method. To be noted: ATCC 25922, 24 h.
[24] abbreviates: Staphylococcus aureus, 358, 24 h.

≈ marks a conversion by molar mass, not a printed value. Calls of active or inactive are those of the source. The calls are words filed in the database; no cut-off is given here.

Usually MIC stands for the least concentration at which growth counts as inhibited. Read a high MIC as a less susceptible organism.

For `CC(C)=CCCC1=COC2=C(C)C(=O)/C(=N\Nc3ccccc3)c3c(C)ccc1c32`, the “growth inhibition (GI)” value in test [1], in test [2] and in test [4] was “inactive” each time. The MIC in test [3] (ATCC 13315, 24 h) was ≥ 1020 µg/mL; in test [5] (ATCC 10536, 24 h) it was ≥ 1020 µg/mL; in [6] (setting [24]), ≥ 1020 µg/mL; in test [7] (ATCC 4083, 24 h) it was 512 µg/mL (≈ 1280 µM); in test [8] (ATCC 25923, 24 h), 256 µg/mL (≈ 642 µM); in test [9] (Escherichia coli, 27, 24 h), ≥ 1020 µg/mL.
Regarding `NCC[C@H](O)C(=O)N[C@@H]1C[C@H](N)[C@@H](O[C@H]2O[C@H](CN)[C@@H](O)[C@H](O)[C@H]2O)[C@H](O)[C@H]1O[C@H]1O[C@H](CO)[C@@H](O)[C@H](N)[C@H]1O` [AMIKACIN], the MIC in [3] (ATCC 13315, 24 h) was 512 µg/mL (≈ 874 µM); in [6] (setting [24]), 256 µg/mL (≈ 437 µM); in test [7] (ATCC 4083, 24 h), 256 µg/mL (≈ 437 µM); in test [8] (ATCC 25923, 24 h) it was 256 µg/mL (≈ 437 µM); in [9] (Escherichia coli, 27, 24 h) it was 128 µg/mL (≈ 219 µM).
For GENTAMICIN, the MIC in [3] came to 64 µg/mL; in test [5] it was 128 µg/mL; in test [6], 8 µg/mL; in [7] it was 32 µg/mL; in [8] it was 32 µg/mL; in test [9] it was 512 µg/mL.
In the case of `NCC1O[C@H](O[C@H]2[C@@H](O)[C@H](O[C@H]3[C@H](O)[C@@H](N)C[C@@H](N)[C@@H]3O[C@H]3O[C@H](CN)[C@@H](O)[C@H](O)[C@H]3N)O[C@@H]2CO)[C@H](N)[C@@H](O)[C@@H]1O` (some centres not stated), the minimal inhibitory concentration (MIC) in [3] (ATCC 13315, 24 h) worked out at 512 µg/mL (≈ 833 µM); in test [5] (ATCC 10536, 24 h), 512 µg/mL (≈ 833 µM); in test [6] (setting [24]), 32 µg/mL (≈ 52.1 µM); in test [7] (ATCC 4083, 24 h), 128 µg/mL (≈ 208 µM); in [8] (ATCC 25923, 24 h) it was 32 µg/mL (≈ 52.1 µM); in test [9] (Escherichia coli, 27, 24 h) it was 128 µg/mL (≈ 208 µM).
Turning to `CO/N=C1\C(=O)C(C)=C2OC=C(CCC=C(C)C)c3ccc(C)c1c32`, the “growth inhibition (GI)” value in test [1], in [2] and in test [4] was “inactive” in each case. Further, the MIC in test [3] (ATCC 13315, 24 h) is 64 µg/mL (≈ 190 µM); in test [5] (ATCC 10536, 24 h), ≥ 1020 µg/mL; in test [6] (setting [24]), 64 µg/mL (≈ 190 µM); in test [7] (ATCC 4083, 24 h), 32 µg/mL (≈ 94.8 µM); in [8] (ATCC 25923, 24 h) it was 32 µg/mL (≈ 94.8 µM); in [9] (Escherichia coli, 27, 24 h), 128 µg/mL (≈ 379 µM).
In the case of `CC(C)=CCCC1=COC2=C(C)C(=O)/C(=N\Nc3ccc([N+](=O)[O-])cc3[N+](=O)[O-])c3c(C)ccc1c32`, the “growth inhibition (GI)” value in test [1], in [2] and in test [4] was “inactive” in each case. Besides, the MIC is 512 µg/mL (≈ 1050 µM) in test [3] (ATCC 13315, 24 h); 512 µg/mL (≈ 1050 µM) in [5] (ATCC 10536, 24 h); 512 µg/mL (≈ 1050 µM) in test [6] (setting [24]); 512 µg/mL (≈ 1050 µM) in test [7] (ATCC 4083, 24 h); 512 µg/mL (≈ 1050 µM) in [8] (ATCC 25923, 24 h); ≥ 1020 µg/mL in test [9] (Escherichia coli, 27, 24 h).
Take `CC(C)=CCCC1=COC2=C(C)C(=O)/C(=N\O)c3c(C)ccc1c32`: the “growth inhibition (GI)” value in test [1], in test [2] and in test [4] was “inactive” in each case. Further, the minimum inhibitory concentration (MIC) in test [3] (ATCC 13315, 24 h) is 512 µg/mL (≈ 1580 µM); in [5] (ATCC 10536, 24 h), ≥ 1020 µg/mL; in test [6] (setting [24]), ≥ 1020 µg/mL; in [7] (ATCC 4083, 24 h), 256 µg/mL (≈ 792 µM); in test [8] (ATCC 25923, 24 h), 256 µg/mL (≈ 792 µM); in test [9] (Escherichia coli, 27, 24 h) it was 512 µg/mL (≈ 1580 µM).
Take `CC(C)=CCCC1=COC2=C(C)C(=O)C(=O)c3c(C)ccc1c32`: the inhibition of growth at 5 µg/mL in test [10], in test [12] and in [14] was 75% each time. Besides, the MIC is ≥ 1020 µg/mL in [11]; ≥ 1020 µg/mL in test [13]; 16 µg/mL (≈ 51.9 µM) in test [3] (ATCC 13315, 24 h); ≥ 1020 µg/mL in test [15]; 128 µg/mL (≈ 415 µM) in [5] (ATCC 10536, 24 h); ≥ 1020 µg/mL in test [16]. For the same molecule, the MIC is ≥ 1020 µg/mL in [17]; 128 µg/mL (≈ 415 µM) in test [6] (setting [24]); ≥ 1020 µg/mL in [18]; 32 µg/mL (≈ 104 µM) in [7] (ATCC 4083, 24 h); ≥ 1020 µg/mL in [19]; ≥ 1020 µg/mL in test [20]. Moreover, the MIC in [21] is ≥ 1020 µg/mL; in [8] (ATCC 25923, 24 h), 64 µg/mL (≈ 208 µM); in test [22], ≥ 1020 µg/mL; in test [23] it was ≥ 1020 µg/mL; in test [9] (Escherichia coli, 27, 24 h) it was 256 µg/mL (≈ 830 µM).
On to `CCO/N=C1\C(=O)C(C)=C2OC=C(CCC=C(C)C)c3ccc(C)c1c32`, for which the “growth inhibition (GI)” value in [1], in test [2] and in [4] was “inactive” throughout. Further, the MIC was 512 µg/mL (≈ 1460 µM) in [3] (ATCC 13315, 24 h); 512 µg/mL (≈ 1460 µM) in test [5] (ATCC 10536, 24 h); 64 µg/mL (≈ 182 µM) in test [6] (setting [24]); 16 µg/mL (≈ 45.5 µM) in [7] (ATCC 4083, 24 h); 32 µg/mL (≈ 91.1 µM) in test [8] (ATCC 25923, 24 h); 128 µg/mL (≈ 364 µM) in test [9] (Escherichia coli, 27, 24 h).
